According to ChEMBL document CHEMBL2384909, “Development of Novel Alkene Oxindole Derivatives As Orally Efficacious AMP-Activated Protein Kinase Activators” (ACS Med Chem Lett, 2013):
pEC50: −log10 of the molar value. The source made the active and inactive calls. The calls are words filed in the database; no cut-off is given here.

Tests used:
Mus musculus [1] = test: Upregulation of PGC1alpha gene expression in C57BL/6J mouse muscles at 15 to 150 mg/kg, po; assay type: functional, organism-based; conditions: Muscle tissue
[2] = Half life in Wistar rat at 10 mg/kg, po by LC-MS/MS analysis; assay type: ADME, organism-based; design: dose 10 mg/kg, route oral; conditions: in vivo
Mus musculus [3] = test: Upregulation of FABP3 gene expression in C57BL/6J mouse muscles at 15 to 150 mg/kg, po; assay type: functional, organism-based; conditions: Muscle tissue
L6 [4] = test: Activation of AMPK in rat L6 cells assessed as stimulation of glucose uptake after 15 mins; assay type: cell-based
[5] = AUC (0 to infinity) in Wistar rat at 10 mg/kg, po by LC-MS/MS analysis; assay type: ADME, organism-based; design: time infinity, dose 10 mg/kg, route oral; conditions: plasma
Mus musculus [6] = test: Upregulation of CPT1 gene expression in C57BL/6J mouse muscles at 15 to 150 mg/kg, po; assay type: functional, organism-based; conditions: Muscle tissue
AMPK alpha2/beta1/gamma1 = AMPK alpha2/beta1/gamma1 (Homo sapiens, UniProt P54619+P54646+Q9Y478); test: Activation of recombinant AMPK alpha2beta1gamma1 (unknown origin) after 2 hrs by scintillation proximity assay; assay type: protein-complex assay
Sequence of AMPK alpha2/beta1/gamma1 (P54646 whole entry): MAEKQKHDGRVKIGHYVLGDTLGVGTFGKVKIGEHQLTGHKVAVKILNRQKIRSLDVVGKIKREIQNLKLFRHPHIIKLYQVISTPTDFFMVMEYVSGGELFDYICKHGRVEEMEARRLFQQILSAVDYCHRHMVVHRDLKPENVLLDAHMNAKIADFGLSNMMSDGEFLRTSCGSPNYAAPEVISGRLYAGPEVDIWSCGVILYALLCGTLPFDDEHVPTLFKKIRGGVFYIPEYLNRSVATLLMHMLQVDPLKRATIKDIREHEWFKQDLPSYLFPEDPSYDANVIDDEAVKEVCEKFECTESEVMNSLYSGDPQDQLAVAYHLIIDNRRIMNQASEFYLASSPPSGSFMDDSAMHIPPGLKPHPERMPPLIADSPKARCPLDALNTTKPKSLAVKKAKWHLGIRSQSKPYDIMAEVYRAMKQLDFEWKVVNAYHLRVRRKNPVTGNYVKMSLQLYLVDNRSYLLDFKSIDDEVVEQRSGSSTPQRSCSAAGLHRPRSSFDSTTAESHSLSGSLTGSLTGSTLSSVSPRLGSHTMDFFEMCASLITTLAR
Sequence of AMPK alpha2/beta1/gamma1 (P54619 whole entry): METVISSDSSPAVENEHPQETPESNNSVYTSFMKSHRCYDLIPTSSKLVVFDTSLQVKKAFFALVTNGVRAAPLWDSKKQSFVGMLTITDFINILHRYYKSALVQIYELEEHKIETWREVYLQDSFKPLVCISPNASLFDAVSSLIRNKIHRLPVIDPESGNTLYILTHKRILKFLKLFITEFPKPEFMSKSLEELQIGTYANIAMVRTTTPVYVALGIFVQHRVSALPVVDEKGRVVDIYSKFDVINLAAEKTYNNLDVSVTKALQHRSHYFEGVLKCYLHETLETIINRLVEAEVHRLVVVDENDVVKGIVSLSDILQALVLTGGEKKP
Sequence of AMPK alpha2/beta1/gamma1 (Q9Y478 whole entry): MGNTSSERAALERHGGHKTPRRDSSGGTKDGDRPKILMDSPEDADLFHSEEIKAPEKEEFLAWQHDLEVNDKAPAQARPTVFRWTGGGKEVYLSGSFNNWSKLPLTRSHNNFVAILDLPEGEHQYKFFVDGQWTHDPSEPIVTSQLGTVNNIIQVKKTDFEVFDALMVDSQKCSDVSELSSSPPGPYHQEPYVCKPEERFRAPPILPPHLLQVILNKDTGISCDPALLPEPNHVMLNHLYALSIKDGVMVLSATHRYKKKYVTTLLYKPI
Method in brief: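 Activation of bacterially expressed AMPK α2β1γ1 was measured by scintillation proximity assay. Efficacy is expressed relative to AMP.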

Cytochrome P450 1A2 = biological target: T1, Cytochrome P450 1A2 (Homo sapiens, UniProt P05177); test: Inhibition of CYP1A2 (unknown origin); assay type: ADME
T1 sequence (P05177 whole entry): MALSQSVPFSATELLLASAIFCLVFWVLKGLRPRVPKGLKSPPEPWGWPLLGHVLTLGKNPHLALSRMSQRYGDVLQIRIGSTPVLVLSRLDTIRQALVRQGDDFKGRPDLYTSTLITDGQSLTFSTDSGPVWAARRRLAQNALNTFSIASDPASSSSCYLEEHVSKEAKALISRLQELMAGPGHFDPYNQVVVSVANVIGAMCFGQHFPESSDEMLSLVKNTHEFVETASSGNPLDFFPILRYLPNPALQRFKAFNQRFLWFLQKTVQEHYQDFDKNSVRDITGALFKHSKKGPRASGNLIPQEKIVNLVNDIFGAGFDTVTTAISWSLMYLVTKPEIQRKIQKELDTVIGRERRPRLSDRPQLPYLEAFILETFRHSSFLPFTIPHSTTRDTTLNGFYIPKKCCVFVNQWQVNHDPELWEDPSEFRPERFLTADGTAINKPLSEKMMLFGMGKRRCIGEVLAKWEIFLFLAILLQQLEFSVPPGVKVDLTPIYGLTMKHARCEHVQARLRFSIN

Mus musculus [7] = test: Antidiabetic activity in diet-induced obese C57BL/6J mouse assessed as reduction in plasma triglyceride at 50 mg/kg, po qd for 4 weeks (reference value: 0.62 +/- 0.02 mM); assay type: functional
Cytochrome P450 3A4 = Cytochrome P450 3A4 (Homo sapiens, UniProt P08684); test: Inhibition of CYP3A4 (unknown origin); assay type: ADME
Sequence of Cytochrome P450 3A4 (P08684 whole entry): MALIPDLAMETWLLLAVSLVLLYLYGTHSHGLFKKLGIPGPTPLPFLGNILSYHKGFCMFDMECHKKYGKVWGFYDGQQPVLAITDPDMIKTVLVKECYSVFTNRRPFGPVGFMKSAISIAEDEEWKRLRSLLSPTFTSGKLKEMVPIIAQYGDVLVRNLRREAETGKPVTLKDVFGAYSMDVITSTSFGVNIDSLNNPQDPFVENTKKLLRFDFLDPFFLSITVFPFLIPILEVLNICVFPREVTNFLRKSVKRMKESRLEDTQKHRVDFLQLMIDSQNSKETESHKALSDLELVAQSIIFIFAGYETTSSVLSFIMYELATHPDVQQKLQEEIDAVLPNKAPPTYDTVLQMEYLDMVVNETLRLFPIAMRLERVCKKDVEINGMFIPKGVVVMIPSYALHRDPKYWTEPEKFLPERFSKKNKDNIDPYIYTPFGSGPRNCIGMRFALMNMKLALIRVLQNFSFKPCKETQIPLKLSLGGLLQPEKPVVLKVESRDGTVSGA

Mus musculus [8] = test: Antidiabetic activity in diet-induced obese C57BL/6J mouse assessed as increase in insulin tolerance at 15 to 150 mg/kg, po qd for 4 weeks by insulin tolerance test relative to control; assay type: functional, organism-based
[9] = Terminal half life in Wistar rat at 2 mg/kg, iv by LC-MS/MS analysis; assay type: ADME, organism-based; design: dose 2 mg/kg, route intravenous; conditions: in vivo, read-out: beta t1/2 (converted)
Mus musculus [10] = test: Upregulation of COX5B gene expression in C57BL/6J mouse muscles at 15 to 150 mg/kg, po; assay type: functional, organism-based; conditions: Muscle tissue
[11] = AUC (0 to 24 hrs) in Wistar rat at 10 mg/kg, po by LC-MS/MS analysis; assay type: ADME, organism-based; design: time < 24 hr, dose 10 mg/kg, route oral; conditions: plasma
Mus musculus [12] = test: Upregulation of medium chain acyl CoA dehydrogenase gene expression in C57BL/6J mouse muscles at 15 to 150 mg/kg, po; assay type: functional, organism-based; conditions: Muscle tissue
Cytochrome P450 2C19 = Cytochrome P450 2C19 (Homo sapiens, UniProt P33261); test: Inhibition of CYP2C19 (unknown origin); assay type: ADME
Sequence of Cytochrome P450 2C19 (P33261 whole entry): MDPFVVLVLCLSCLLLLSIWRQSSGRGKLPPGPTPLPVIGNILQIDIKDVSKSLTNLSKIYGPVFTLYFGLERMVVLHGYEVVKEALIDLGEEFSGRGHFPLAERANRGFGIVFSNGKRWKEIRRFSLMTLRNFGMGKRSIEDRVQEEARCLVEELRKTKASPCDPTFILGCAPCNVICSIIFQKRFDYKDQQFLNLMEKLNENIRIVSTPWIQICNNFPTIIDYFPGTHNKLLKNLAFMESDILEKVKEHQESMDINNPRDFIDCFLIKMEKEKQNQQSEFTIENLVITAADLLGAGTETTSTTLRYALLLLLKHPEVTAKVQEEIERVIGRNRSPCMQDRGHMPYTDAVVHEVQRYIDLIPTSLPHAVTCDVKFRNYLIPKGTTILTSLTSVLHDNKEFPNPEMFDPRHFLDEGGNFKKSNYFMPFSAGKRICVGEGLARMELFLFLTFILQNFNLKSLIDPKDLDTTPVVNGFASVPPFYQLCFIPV

Cytochrome P450 2D6 = Cytochrome P450 2D6 (Homo sapiens, UniProt P10635); test: Inhibition of CYP2D6 (unknown origin); assay type: ADME
Sequence of Cytochrome P450 2D6 (P10635 whole entry): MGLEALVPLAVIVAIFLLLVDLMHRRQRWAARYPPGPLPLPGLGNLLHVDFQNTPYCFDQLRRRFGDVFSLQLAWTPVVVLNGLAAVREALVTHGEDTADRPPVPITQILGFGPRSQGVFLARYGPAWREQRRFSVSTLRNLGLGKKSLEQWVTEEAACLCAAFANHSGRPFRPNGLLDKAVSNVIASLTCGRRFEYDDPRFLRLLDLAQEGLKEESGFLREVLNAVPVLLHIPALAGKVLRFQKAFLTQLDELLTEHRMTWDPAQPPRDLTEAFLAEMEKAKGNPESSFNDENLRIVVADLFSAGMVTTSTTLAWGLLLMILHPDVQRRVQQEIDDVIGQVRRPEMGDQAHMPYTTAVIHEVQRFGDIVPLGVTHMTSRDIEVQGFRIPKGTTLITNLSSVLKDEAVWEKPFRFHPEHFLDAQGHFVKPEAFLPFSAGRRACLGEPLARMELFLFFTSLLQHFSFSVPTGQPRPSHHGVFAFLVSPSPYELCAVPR

[13] = biological target: Maternal embryonic leucine zipper kinase (Homo sapiens) (UniProt Q14680); test: Activity at MELK (unknown origin)
Sequence of Maternal embryonic leucine zipper kinase (Homo sapiens) (Q14680 whole entry, looked up): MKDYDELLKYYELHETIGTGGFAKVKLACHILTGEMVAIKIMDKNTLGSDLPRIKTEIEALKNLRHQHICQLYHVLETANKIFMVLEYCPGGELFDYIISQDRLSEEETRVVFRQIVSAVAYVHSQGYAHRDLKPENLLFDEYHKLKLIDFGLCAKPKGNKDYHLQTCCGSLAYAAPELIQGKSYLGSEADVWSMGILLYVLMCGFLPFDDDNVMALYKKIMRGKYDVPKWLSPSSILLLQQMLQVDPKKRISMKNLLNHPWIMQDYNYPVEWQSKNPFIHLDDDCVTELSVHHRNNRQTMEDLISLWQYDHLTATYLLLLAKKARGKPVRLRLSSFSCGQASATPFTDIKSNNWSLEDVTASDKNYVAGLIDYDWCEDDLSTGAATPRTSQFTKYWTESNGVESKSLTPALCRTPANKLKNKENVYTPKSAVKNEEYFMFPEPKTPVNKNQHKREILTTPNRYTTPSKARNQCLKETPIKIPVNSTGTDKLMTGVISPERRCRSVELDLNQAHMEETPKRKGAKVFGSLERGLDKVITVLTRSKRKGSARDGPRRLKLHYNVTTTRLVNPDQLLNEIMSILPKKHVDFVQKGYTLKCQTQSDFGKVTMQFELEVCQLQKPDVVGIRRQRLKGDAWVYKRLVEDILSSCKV

Mus musculus [14] = test: Upregulation of PDK4 gene expression in C57BL/6J mouse muscles at 15 to 150 mg/kg, po; assay type: functional, organism-based; conditions: Muscle tissue
Cytochrome P450 2C9 = Cytochrome P450 2C9 (Homo sapiens, UniProt P11712); test: Inhibition of CYP2C9 (unknown origin); assay type: ADME
Sequence of Cytochrome P450 2C9 (P11712 whole entry): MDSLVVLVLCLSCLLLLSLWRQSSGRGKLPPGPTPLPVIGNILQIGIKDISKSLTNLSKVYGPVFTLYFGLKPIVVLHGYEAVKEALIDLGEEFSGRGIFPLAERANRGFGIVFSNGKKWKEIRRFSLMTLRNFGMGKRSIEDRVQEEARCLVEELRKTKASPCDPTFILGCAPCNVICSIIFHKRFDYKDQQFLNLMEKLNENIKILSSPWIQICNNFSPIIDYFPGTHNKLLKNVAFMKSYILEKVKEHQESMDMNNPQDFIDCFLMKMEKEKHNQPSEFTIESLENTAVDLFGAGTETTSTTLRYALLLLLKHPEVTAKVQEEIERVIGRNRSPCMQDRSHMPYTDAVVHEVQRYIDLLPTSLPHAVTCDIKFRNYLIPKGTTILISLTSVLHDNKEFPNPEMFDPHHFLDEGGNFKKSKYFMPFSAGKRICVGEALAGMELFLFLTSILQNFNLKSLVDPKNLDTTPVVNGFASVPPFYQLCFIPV

[15] = biological target: Serine/threonine-protein kinase MARK2 (Homo sapiens) (UniProt Q7KZI7); test: Activity at MARK2 (unknown origin)
Sequence of Serine/threonine-protein kinase MARK2 (Homo sapiens) (Q7KZI7 whole entry): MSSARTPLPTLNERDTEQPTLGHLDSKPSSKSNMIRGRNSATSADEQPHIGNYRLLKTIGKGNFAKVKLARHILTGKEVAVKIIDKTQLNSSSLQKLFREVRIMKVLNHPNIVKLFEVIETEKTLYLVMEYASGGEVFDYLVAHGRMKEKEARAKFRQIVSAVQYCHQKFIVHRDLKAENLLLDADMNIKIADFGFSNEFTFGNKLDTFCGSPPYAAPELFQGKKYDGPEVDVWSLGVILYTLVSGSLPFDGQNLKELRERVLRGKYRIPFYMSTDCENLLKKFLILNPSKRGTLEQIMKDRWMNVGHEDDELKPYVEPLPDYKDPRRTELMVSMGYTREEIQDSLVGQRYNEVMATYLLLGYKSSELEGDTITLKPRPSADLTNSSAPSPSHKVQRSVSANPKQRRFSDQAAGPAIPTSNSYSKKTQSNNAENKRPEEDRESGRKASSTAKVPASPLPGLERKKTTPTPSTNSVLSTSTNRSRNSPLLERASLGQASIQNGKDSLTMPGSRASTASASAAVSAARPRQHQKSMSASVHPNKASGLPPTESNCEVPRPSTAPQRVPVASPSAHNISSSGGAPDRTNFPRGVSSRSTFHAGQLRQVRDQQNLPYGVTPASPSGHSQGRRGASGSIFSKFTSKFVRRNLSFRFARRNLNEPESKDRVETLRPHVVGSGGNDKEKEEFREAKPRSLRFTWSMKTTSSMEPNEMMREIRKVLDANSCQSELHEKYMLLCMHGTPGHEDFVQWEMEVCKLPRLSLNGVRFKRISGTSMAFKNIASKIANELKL

[16] = AUC (0 to infinity) in Wistar rat at 2 mg/kg, iv by LC-MS/MS analysis; assay type: ADME, organism-based; design: time infinity, dose 2 mg/kg, route intravenous; conditions: plasma
Mus musculus [17] = test: Antidiabetic activity in diet-induced obese C57BL/6J mouse assessed as decrease in AUC at 50 to 150 mg/kg, po qd for 4 weeks by glucose tolerance test relative to control; assay type: functional; design: scale not given: the % may be the effect or the level left; conditions: dose mg/kg 50-150
Mus musculus [18] = test: Antidiabetic activity in diet-induced obese C57BL/6J mouse assessed as improved glucose tolerance at 50 to 150 mg/kg, po qd for 4 weeks by glucose tolerance test
Mus musculus [19] = test: Upregulation of long chain acyl CoA dehydrogenase gene expression in C57BL/6J mouse muscles at 15 to 150 mg/kg, po; assay type: functional, organism-based; conditions: Muscle tissue
L6 [20] = test: Activation of AMPK alpha1 D159A/alpha2 K45R mutant in rat L6 cells assessed as stimulation of glucose uptake after 15 mins; assay type: cell-based
[21] = AUC (0 to 24 hrs) in Wistar rat at 2 mg/kg, iv by LC-MS/MS analysis; assay type: ADME, organism-based; design: time < 24 hr, dose 2 mg/kg, route intravenous; conditions: plasma

Compound: O=C(O)c1cccc(CN2C(=O)/C(=C(\c3ccccc3)c3ccc(Cl)cc3)c3ccccc32)c1
- Activity (Mus musculus [1]): Active
- half-life [2]: 4 h
- Activity (Mus musculus [3]): Active
- Activity (L6 [4]): Dose-dependent effect
- AUC(0-inf) [5]: 29500 ng·h/mL
- Activity (Mus musculus [6]): Active
- pEC50 (AMPK alpha2/beta1/gamma1): 5.92
- inhibition (INH) (Cytochrome P450 1A2): Not Active
- Activity (Mus musculus [7]): 0.52 mM
- inhibition (INH) (Cytochrome P450 3A4): Not Active
- Activity (Mus musculus [8]): Active
- half-life [9]: 3.94 h
- Activity (Mus musculus [10]): Active
- AUC(0-t) at 24 h [11]: 28900 ng·h/mL
- Activity (Mus musculus [12]): Active
- inhibition (INH) (Cytochrome P450 2C19): Not Active
- inhibition (INH) (Cytochrome P450 2D6): Not Active
- Activity [13]: inactive
- Activity (Mus musculus [14]): Active
- inhibition (INH) (Cytochrome P450 2C9): Not Active
- Activity [15]: inactive
- AUC(0-inf) [16]: 17500 ng·h/mL
- Activity (Mus musculus [17]): 30%
- Activity (Mus musculus [18]): Active
- Activity (Mus musculus [19]): Active
- Activity (L6 [20]): inactive
- AUC(0-t) at 24 h [21]: 17300 ng·h/mL
